Measured values reported in PubChem BioAssay AID623990 (Broad Institute, 2012).
Activity calls are given as the source filed them.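 How the source made its calls: active means falling cell signal with fitted IC50 no higher than a set limit, twice the top tested dose; inconclusive means flat fit with toxicity between 30 and 70%, or poor fit; inactive means the rest.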

tested on: not listed separately; assay: mammalian cell viability loss in HeLa – CellTiter-Glo luminescence, dry powder, set 2, cytotoxicity control for pyoverdine/PvdQ inhibitor project, dose response (AID 623990); conditions: HeLa viability, CellTiter-Glo ATP luminescence; at 120 µM (top of the series)
In short: (§1)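 Assay system: HeLa cells | Input: 2,500 cells/well | Medium: Phenol red-free DMEM, 10% FBS | Compound: 3-fold dose series | Incubation: Cells settled 24 h at 37 °C, then compound exposure 48 h | Signal: CellTiter-Glo luciferase luminescence (0.5X reagent), reporting intracellular ATP | Read-out basis: Cell viability from luminescent signal, signal drop indicating toxicity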

Row | Structure (SMILES) | activity change, negative = toxicity
1 | N#CC(c1ccc(Cl)cc1)c1ccccn1 (stereo unspecified) | 5.57% (inactive)
2 | CCCCC(C#N)c1ccc(F)cc1 (stereo unspecified) | 5.81% (inactive)
3 | COCCNC(C#N)c1ccc(Cl)cc1 (stereo unspecified) | 4.87% (inactive)
4 | N#CC(c1ccc(F)cc1)c1cccc(C(F)(F)F)n1 (stereo unspecified) | 13.5% (inactive)
5 | COCCC(C#N)c1ccc(F)cc1 (stereo unspecified) | 6.44% (inactive)
6 | CCCCC(C#N)c1ccccn1 (stereo unspecified) | 2.12% (inactive)
7 | N#CC(c1ccc(Cl)cc1)c1cccc(C(F)(F)F)n1 (stereo unspecified) | 10.3% (inactive)
8 | N#Cc1cccc(C(C#N)c2ccc(F)cc2)n1 (stereo unspecified) | 4.63% (inactive)
9 | COCCOCCC(C#N)c1ccc(F)cc1 (stereo unspecified) | 3.67% (inactive)
10 | CCCCC(C#N)c1ccc(Cl)cn1 (stereo unspecified) | 27.3% (inactive)
11 | CCCCC(C#N)c1ccc(Cl)cc1 (stereo unspecified) | 13.5% (inactive)
12 | N#CC(c1ccc(Cl)cc1)c1cccc(Cl)n1 (stereo unspecified) | 12.2% (inactive)
13 | N#CC1c2ccc(Cl)cc2CCc2cccnc21 (stereo unspecified) | 2.14% (inactive)
14 | N#CC(c1ccc(C(F)(F)F)c(Cl)n1)c1ccccc1OC(F)(F)F (stereo unspecified) | 5.17% (inactive)
15 | COCCOCCC(C#N)c1ccc(Cl)cc1 (stereo unspecified) | -0.038% (inactive)
16 | N#CC(c1ccc(F)cc1)c1cccc(Cl)n1 (stereo unspecified) | -3.39% (inactive)
17 | Clc1ccc(C(c2cccc(Cl)n2)c2nn[nH]n2)cc1 (stereo unspecified) | 8.71% (inactive)
18 | N#CC(c1ccc(Cl)cc1)N1CCCC1 (stereo unspecified) | 30.4% (inactive)
19 | CN(C)CCCC(C#N)c1ccc(Cl)cc1 (stereo unspecified) | 23.3% (inactive)
20 | CCCCC(C#N)c1ccc(F)cn1 (stereo unspecified) | 7.3% (inactive)

tested on: HeLa viability, CellTiter-Glo ATP luminescence; assay: as above; conditions: not given
In short: as §1

Row | Structure (SMILES) | IC50
21 | N#CC(c1cccc(C(F)(F)F)n1)c1ccc(Cl)cc1F (stereo unspecified) | > 240 µM (inactive)
22 | COCCC(C#N)c1ccc(Cl)cc1 (stereo unspecified) | 62.2 µM
23 | CN(C)CCCC(C#N)c1ccc(F)cc1 (stereo unspecified) | > 240 µM (inactive)
24 | N#CC(c1ccc(Cl)cc1)c1ncccc1Cl (stereo unspecified) | > 240 µM (inactive)
25 | N#CC(c1cccc(Cl)n1)c1ccc(Cl)cc1F (stereo unspecified) | 111 µM
26 | CCCCC(c1ccc(Cl)cc1)c1nn[nH]n1 (stereo unspecified) | > 240 µM (inactive)
